A selection: hits, their analogues and other compounds. The true share with any hit is near 2.8%.
HTRA1 inh – blocks human HTRA1 serine peptidase; Q92743; recombinant HTRA1, FP-rhodamine activity-based probe, fluorescence polarization; inhibition, % at 5.96 µM; 0.5% of 340,000 active; AID 504803; in the data active = inhibition above about 36%;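 note: 0% = enzyme with DMSO and 100% = wells lacking enzyme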
PAFAH1B2 FP inh – PAFAH1B2 (human) inhibition; inhibition, % at 3.39 µM; AID 492953; 1.2% of 340,000 active; recombinant PAFAH1B2, FP-rhodamine activity probe, fluorescence polarization;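 active = inhibition above the mean of all tested compounds plus 3 SD, cut at about 24% in these data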;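 note: 0% = enzyme with DMSO and 100% = wells lacking PAFAH1B2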
Target sequence (P68402 whole entry, looked up): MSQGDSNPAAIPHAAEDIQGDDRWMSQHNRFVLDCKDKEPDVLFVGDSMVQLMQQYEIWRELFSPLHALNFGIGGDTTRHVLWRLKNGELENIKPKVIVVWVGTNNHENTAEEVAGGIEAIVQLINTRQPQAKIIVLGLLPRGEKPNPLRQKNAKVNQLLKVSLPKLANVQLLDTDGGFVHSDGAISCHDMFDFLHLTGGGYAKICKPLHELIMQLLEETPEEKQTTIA
mABHD4 FP – inhibitors of mouse ABHD4 | Q8VD66 | purified mABHD4, FP-Rh probe fluorescence polarization | 0.54% of 370,000 active | inhibition, % at 8.92 µM;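 active = inhibition exceeding the mean over every tested compound plus 3 SD, cut at about 30% in these data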;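 note: 0% = plate median of compound wells and 100% = S159A mutant with DMSO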
Target sequence (Q8VD66 whole entry, looked up): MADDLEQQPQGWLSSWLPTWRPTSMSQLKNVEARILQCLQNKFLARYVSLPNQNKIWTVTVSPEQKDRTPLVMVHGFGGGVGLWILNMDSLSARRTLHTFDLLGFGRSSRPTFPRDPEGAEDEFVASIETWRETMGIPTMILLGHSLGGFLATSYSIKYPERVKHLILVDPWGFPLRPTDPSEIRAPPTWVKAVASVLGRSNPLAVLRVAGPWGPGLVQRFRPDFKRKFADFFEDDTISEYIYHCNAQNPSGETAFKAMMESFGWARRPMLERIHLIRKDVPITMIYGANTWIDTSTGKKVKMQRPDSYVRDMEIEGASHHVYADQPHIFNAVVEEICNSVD
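Assay system: Wild-type mouse ABHD4 protein | Medium: HEPES pH 7.0 buffer, 150 mM NaCl, 0.01% Pluronic F-127 | Incubation: Enzyme–compound pre-incubation 45 min, then probe 60 min, both 25 °C | Technique: Fluorescence polarization with parallel and perpendicular emission, 525/598 nm | Evaluation: % inhibition of FP-Rh probe binding versus controls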
PAFAH2 FP inh – PAFAH2 (human) inhibition; Q99487; recombinant PAFAH2, FP-rhodamine activity probe, fluorescence polarization; inhibition, % at 3.39 µM; 0.99% of 340,000 active; AID 492956;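 active = inhibition above the mean over all tested compounds plus 3 SD, cut at about 30% in these data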;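 note: inhibitors block probe labeling of enzyme so polarization drops; 0% = enzyme with DMSO and 100% = wells lacking PAFAH2 protein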
PAFAH1B3 FP inh – PAFAH1B3 (human) inhibition; inhibition, % at 3.39 µM; 0.28% of 340,000 active; recombinant PAFAH1B3, FP-rhodamine probe, fluorescence polarization; Q15102;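 active = inhibition above the screen-wide average of all tested compounds plus 3 SD, cut at about 25% in these data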;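 note: 0% = enzyme with DMSO only and 100% = wells lacking PAFAH1B3 protein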
pPAFAH inh – inhibitors of human plasma PAF acetylhydrolase (pPAFAH); Q13093; inhibition, % at 3.39 µM; AID 463082; recombinant pPAFAH, FP-rhodamine probe fluorescence polarization; 1.5% of 330,000 active;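 active = inhibition above the mean inhibition across the screen plus 3 SD, cut at about 25% in these data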;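 note: inhibitors block binding of the rhodamine activity-based probe so polarization drops; 0% = enzyme with DMSO and 100% = wells lacking pPAFAH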
Numbers without * were called inactive.

Screening COc1cc(O)c(C(CC(=O)N2CCCC(C)C2)c2ccccc2)c(OC)c1 (stereo not drawn) returned mABHD4 FP 4.
CCC(c1ccccc1)c1nc(-c2ccccn2)no1 (stereo not drawn) was read as HTRA1 inh -6, PAFAH1B2 FP inh 27*, mABHD4 FP 1, PAFAH2 FP inh 2, PAFAH1B3 FP inh 10 and pPAFAH inh -1.
CCCCN1CN2Cc3ccc(C)cc3C2CS1(=O)=O (stereo not drawn) was read as mABHD4 FP -1.
Screening C=CCn1c(COc2ccc(Cl)cc2)nnc1SCC(=O)c1ccc(-c2ccccc2)cc1 returned mABHD4 FP 1.
Screening O=C(NNC(=O)C12CC3CC(CC(C3)C1)C2)c1ccccc1F returned HTRA1 inh 8, PAFAH1B2 FP inh 9, mABHD4 FP 4, PAFAH2 FP inh 14, PAFAH1B3 FP inh 9 and pPAFAH inh 3.
`CCOc1ccc(NS(=O)(=O)c2ccc(C(=O)N3CC(C)OC(C)C3)cc2)cc1` (stereo not drawn) gave HTRA1 inh 1, PAFAH1B2 FP inh -3, mABHD4 FP 5, PAFAH2 FP inh -3, PAFAH1B3 FP inh 6 and pPAFAH inh 29*.
`N/C(=N\C(=O)OCc1ccccc1)N(CC#CC1=CCCCC1)CC1CC1` gave mABHD4 FP -12.
`COc1ccc(S(=O)(=O)N2CCN(C(=O)c3cccc(S(=O)(=O)N4CCCC4)c3)CC2)cc1` gave HTRA1 inh -3 and mABHD4 FP 2.
`COC(=O)c1ccc(CSc2nc3scc(-c4cccs4)c3c(=O)[nH]2)o1` gave HTRA1 inh -50, PAFAH1B2 FP inh 11, mABHD4 FP -15, PAFAH2 FP inh 16, PAFAH1B3 FP inh 6 and pPAFAH inh 29*.
Screening C[C@H]1[C@H](N(Cc2cccs2)Cc2cccs2)CC[C@@]23CCCN2C(=O)CCC[C@@H]13 returned mABHD4 FP -2.
`CC1Cc2ccccc2N1C(=O)COC(=O)CSc1ccc(F)cc1` (stereo not drawn) gave HTRA1 inh -12, PAFAH1B2 FP inh 26*, mABHD4 FP 2, PAFAH2 FP inh 1, PAFAH1B3 FP inh -5 and pPAFAH inh 12.
Nc1ccc(C(=O)O)c(O)c1 was read as HTRA1 inh 6, PAFAH1B2 FP inh 3, mABHD4 FP 15, PAFAH2 FP inh -8, PAFAH1B3 FP inh 2 and pPAFAH inh 12.
O=C(CSC(=S)N1CCCC1)c1cc(Br)cc(Br)c1O was read as mABHD4 FP 4 and pPAFAH inh 25*.
`O=S1(=O)c2c(cccc2N2CCC[C@H]2CO)O[C@H]2CCN1C2` gave mABHD4 FP -6.
For O=C(CN1CCN(S(=O)(=O)c2ccc(F)cc2)CC1)NC1CCCC1 the results were HTRA1 inh 3, PAFAH1B2 FP inh 11, mABHD4 FP 10, PAFAH2 FP inh 3, PAFAH1B3 FP inh 3 and pPAFAH inh 1.
Screening Cc1cc2c(cc1S(=O)(=O)NCCc1ccccc1)NC(=O)CO2 returned HTRA1 inh -1, PAFAH1B2 FP inh 29*, mABHD4 FP 2, PAFAH2 FP inh 7, PAFAH1B3 FP inh 8 and pPAFAH inh 6.
For CCN(Cc1ccccc1)c1ccc(/C=N/NC(=O)c2cccc(S(=O)(=O)N3CCOCC3)c2)cc1 the results were HTRA1 inh 0, PAFAH1B2 FP inh 13, mABHD4 FP 0, PAFAH2 FP inh -7, PAFAH1B3 FP inh 3 and pPAFAH inh 28*.
For CCN1C(=O)/C(=C2/C(=O)N3c4c(cc(OC(C)=O)cc42)C(C)=CC3(C)C)SC1=S the results were HTRA1 inh 0, PAFAH1B2 FP inh -1, mABHD4 FP 12, PAFAH2 FP inh -1, PAFAH1B3 FP inh 5 and pPAFAH inh -1.
`COC(=O)[C@]1(CNS(=O)(=O)c2ccc(F)cc2)CC(=O)N(C)[C@@H]1c1ccccc1` gave mABHD4 FP 0.
Screening COc1cccc(NC(=O)CN(C)C(=O)c2cccc(NS(=O)(=O)c3ccc(Br)cc3)c2)c1 returned HTRA1 inh -13, PAFAH1B2 FP inh 30*, mABHD4 FP -8, PAFAH2 FP inh 4 and PAFAH1B3 FP inh 0.
O=S(=O)(c1ccc(Br)cc1)N1CCN=C1SCc1cccnc1 was read as HTRA1 inh 4, PAFAH1B2 FP inh 25*, mABHD4 FP -3, PAFAH2 FP inh 3, PAFAH1B3 FP inh 4 and pPAFAH inh -5.
`Cn1c(Cc2cccs2)nnc1SCC(=O)Nc1ccc2c(c1)OCO2` gave mABHD4 FP 6.
For O=S(=O)(/N=C(/NS(=O)(=O)c1ccccc1)c1ccccc1)c1ccccc1 the results were HTRA1 inh 5, PAFAH1B2 FP inh 28*, mABHD4 FP -5, PAFAH2 FP inh 1, PAFAH1B3 FP inh 4 and pPAFAH inh 1.
Cc1cc(C(=O)NN)c2cc(Br)ccc2n1 was read as HTRA1 inh -2, PAFAH1B2 FP inh 2, mABHD4 FP -3, PAFAH2 FP inh 7, PAFAH1B3 FP inh 11 and pPAFAH inh 5.
Screening O=C(C1CCCN(S(=O)(=O)c2ccc(F)cc2)C1)N1CCN(Cc2ccccc2)CC1 (stereo not drawn) returned mABHD4 FP 2.
Cc1nc2ccccn2c1-c1ccnn1S(=O)(=O)c1ccc(F)cc1 was read as HTRA1 inh -11, PAFAH1B2 FP inh 31*, mABHD4 FP -10, PAFAH2 FP inh 12, PAFAH1B3 FP inh -3 and pPAFAH inh 3.
Screening O=C(CCc1ccccc1)Nc1nc2nc(-c3ccccc3)cc(=O)n2[nH]1 returned HTRA1 inh -12, PAFAH1B2 FP inh 27*, mABHD4 FP -11, PAFAH2 FP inh 5, PAFAH1B3 FP inh 12 and pPAFAH inh -4.
`C/C=C/C(=O)OCC(=O)Nc1cc(OC)c([N+](=O)[O-])cc1C` gave HTRA1 inh -1, PAFAH1B2 FP inh -2, mABHD4 FP -2, PAFAH2 FP inh 27, PAFAH1B3 FP inh 7 and pPAFAH inh 1.
C#Cc1cccc(OCC(C)CN2CCC(C(O)(c3ccccc3)c3ccccc3)CC2)c1 (stereo not drawn) was read as mABHD4 FP 8.
COc1cccc(CCC(=O)Nc2cccc(S(=O)(=O)N3CCCC3)c2)c1OC was read as HTRA1 inh 0, PAFAH1B2 FP inh -5, mABHD4 FP 1, PAFAH2 FP inh -3, PAFAH1B3 FP inh -6 and pPAFAH inh 0.
`COc1ccc(-c2noc(CSc3ccccc3)n2)cc1OC` gave HTRA1 inh -15, PAFAH1B2 FP inh 24*, mABHD4 FP -8, PAFAH2 FP inh 7, PAFAH1B3 FP inh 7 and pPAFAH inh 14.
For O=C(CN1c2cccc3cccc(c23)S1(=O)=O)NC1CCCCC1 the results were HTRA1 inh 2, PAFAH1B2 FP inh 6, mABHD4 FP -3, PAFAH2 FP inh 7, PAFAH1B3 FP inh 0 and pPAFAH inh 30*.

Compound activity: PubChem BioAssay, The Scripps Research Institute Molecular Screening Center
